Reference: ChEMBL document CHEMBL4251567 (Eur J Med Chem, 2018)

Experiments:
[1] = target: T1, Histone deacetylase 8 (Homo sapiens) (UniProt Q9BY41); assay: Inhibition of human recombinant full-length C-terminal His-tagged HDAC8 expressed in baculovirus infected Sf9 insect cell assessed as remaining activity at 4 x 10^-7 M preincubated for 15 mins followed by HDAC-Glo substrate addition measured after 30 mins by fluorimetric method rel;ative to control
T1 sequence (whole entry): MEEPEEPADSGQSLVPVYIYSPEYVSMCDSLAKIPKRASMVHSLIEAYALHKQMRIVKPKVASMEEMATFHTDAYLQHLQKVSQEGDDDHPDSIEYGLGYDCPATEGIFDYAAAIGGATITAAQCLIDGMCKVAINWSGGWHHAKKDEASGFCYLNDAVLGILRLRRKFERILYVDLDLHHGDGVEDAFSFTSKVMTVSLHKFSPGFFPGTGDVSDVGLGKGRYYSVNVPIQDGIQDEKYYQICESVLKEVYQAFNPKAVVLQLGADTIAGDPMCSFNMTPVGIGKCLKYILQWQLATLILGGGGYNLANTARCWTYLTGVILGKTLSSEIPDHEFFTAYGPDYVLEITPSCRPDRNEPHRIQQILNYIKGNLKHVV
How it was run: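 Recombinant HDAC8 (75 ng) preincubated 15 min at RT with inhibitor in DMSO in HDAC-Glo buffer. HDAC-Glo reagent added and luminescence read 30 min later. Background taken from a reaction without enzyme; activity as % of DMSO control.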

Jurkat = assay: Cytotoxicity against human Jurkat cells assessed as cell viability at 10 uM after 44 hrs by MTT assay relative to control; assay type: functional; conditions: read-out: Activity
U-937 [2] = assay: Cytotoxicity against human U937 cells assessed as cell viability at 3.2 x 10^-5 M after 44 hrs by MTT assay relative to control; assay type: functional; conditions: U-937, 44 h, read-out: Activity
U-937 [3] = assay: Cytotoxicity against human U937 cells assessed as cell viability at 6.4 x 10^-5 M after 44 hrs by MTT assay relative to control; assay type: functional; conditions: U-937, 44 h, read-out: Activity
[4] = target: T2, Histone deacetylase (Homo sapiens) (UniProt Q13547+O15379+Q9UBN7+Q92769+Q9UQL6+Q8WUI4+Q9BY41+Q96DB2+P56524+Q9UKV0+Q969S8); assay: Inhibition of HDAC in human HeLa-S3 cell lysates assessed as residual activity at 2 x 10^-4 M preincubated for 15 mins followed by HDAC-Glo substrate addition measured after 35 mins by fluorimetric method relative to control; assay type: protein assay
How it was run: (§1)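 Lysate (1 μg total protein) in HDAC-Glo buffer was preincubated with inhibitor in DMSO for 15 min at room temperature. HDAC-Glo substrate/developer reagent was added and luminescence read after 35 min. Concentrations are final. Signal corrected for a no-lysate blank; % of DMSO control.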

[5] = target: T2, Histone deacetylase (Homo sapiens); assay: Inhibition of HDAC in human HeLa-S3 cell lysates assessed as residual activity at 2.5 x 10^-5 M preincubated for 15 mins followed by HDAC-Glo substrate addition measured after 35 mins by […] relative to control; assay type: protein assay
U-937 [6] = assay: Cytotoxicity against human U937 cells assessed as cell viability at 4 x 10^-6 M after 44 hrs by MTT assay relative to control; assay type: functional; conditions: U-937, 44 h, read-out: Activity
[7] = target: Histone deacetylase 1 (Homo sapiens) (UniProt Q13547); assay: Inhibition of HDAC1 in human HeLa-S3 cell lysates assessed as remaining activity at 2 x 10^-6 M preincubated for 15 mins followed by HDAC-Glo substrate addition […] relative to control
[8] = target: Histone deacetylase 3 (Homo sapiens) (UniProt O15379); assay: Inhibition of HDAC3 in human HeLa-S3 cell lysates assessed as remaining activity at 8 x 10^-6 M preincubated for 15 mins followed by HDAC-Glo substrate addition measured after 30 to 40 mins by […] relative to control
How it was run: (§2)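 Antibody-capture (ELISA-type) assay: HDAC antibody coated in carbonate/bicarbonate buffer pH 9.4, wells blocked with 5% milk in TBST. HeLa-S3 lysate added at 1 mg/mL for HDAC3, 1 h at 4 °C, then washed. Inhibitor in DMSO preincubated 15 min at RT in HDAC-Glo buffer. HDAC-Glo reagent added, luminescence read after 30-40 min. Concentrations are final. Background = no-antibody well; activity given as % of DMSO control.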

[9] = target: T2, Histone deacetylase (Homo sapiens); assay: Inhibition of HDAC in human HeLa-S3 cell lysates assessed as residual activity at 4.8 x 10^-5 M preincubated for 15 mins followed by HDAC-Glo substrate addition measured after 35 mins by […] relative to control; assay type: protein assay
[10] = target: Histone deacetylase 3 (Homo sapiens) (UniProt O15379); assay: Inhibition of HDAC3 in human HeLa-S3 cell lysates assessed as remaining activity at […] preincubated for 15 mins followed by HDAC-Glo substrate addition measured after 30 to 40 mins by […] relative to control
[11] = target: Histone deacetylase 1 (Homo sapiens) (UniProt Q13547); assay: Inhibition of HDAC1 in human HeLa-S3 cell lysates assessed as remaining activity at 8 x 10^-6 M preincubated for 15 mins followed by HDAC-Glo substrate addition measured after 30 to 40 mins by […] relative to control
[12] = target: Histone deacetylase 1 (Homo sapiens) (UniProt Q13547); assay: Inhibition of HDAC1 in human HeLa-S3 cell lysates assessed as remaining activity at 4 x 10^-6 M preincubated for 15 mins followed by HDAC-Glo substrate addition measured after 30 to 40 mins by […] relative to control
How it was run: (§3)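 HDAC1 was captured from HeLa-S3 lysate (100 μg/mL) onto wells precoated with anti-HDAC1 antibody (10 μg/mL, carbonate buffer pH 9.4) and milk-blocked, 1 h at 4 °C, then washed. Inhibitor in DMSO was added in HDAC-Glo buffer for 15 min at room temperature. HDAC-Glo reagent was added and luminescence read after 30-40 min. Concentrations are final. No-antibody background subtracted; % of DMSO control.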

[13] = target: T2, Histone deacetylase (Homo sapiens); assay: Inhibition of HDAC in human HeLa-S3 cell lysates assessed as residual activity at 3 x 10^-6 M preincubated for 15 mins followed by HDAC-Glo substrate addition measured after 35 mins by […] relative to control; assay type: protein assay
[14] = target: T2, Histone deacetylase (Homo sapiens); assay: Inhibition of HDAC in human HeLa-S3 cell lysates assessed as residual activity at 6 x 10^-6 M preincubated for 15 mins followed by HDAC-Glo substrate addition measured after 35 mins by […] relative to control; assay type: protein assay; how it was run: as §1
[15] = target: Histone deacetylase 1 (Homo sapiens) (UniProt Q13547); assay: Inhibition of HDAC1 in human HeLa-S3 cell lysates assessed as remaining activity at 1.6 x 10^-5 M preincubated for 15 mins followed by HDAC-Glo substrate addition measured after 30 to 40 mins by […] relative to control; how it was run: as §3
[16] = target: Histone deacetylase 3 (Homo sapiens) (UniProt O15379); assay: Inhibition of HDAC3 in human HeLa-S3 cell lysates assessed as remaining activity at 1.25 uM preincubated for 15 mins followed by HDAC-Glo substrate addition measured after 30 to 40 mins by […] relative to control; how it was run: as §2

Sequence of Histone deacetylase 3 (Homo sapiens) (O15379 whole entry): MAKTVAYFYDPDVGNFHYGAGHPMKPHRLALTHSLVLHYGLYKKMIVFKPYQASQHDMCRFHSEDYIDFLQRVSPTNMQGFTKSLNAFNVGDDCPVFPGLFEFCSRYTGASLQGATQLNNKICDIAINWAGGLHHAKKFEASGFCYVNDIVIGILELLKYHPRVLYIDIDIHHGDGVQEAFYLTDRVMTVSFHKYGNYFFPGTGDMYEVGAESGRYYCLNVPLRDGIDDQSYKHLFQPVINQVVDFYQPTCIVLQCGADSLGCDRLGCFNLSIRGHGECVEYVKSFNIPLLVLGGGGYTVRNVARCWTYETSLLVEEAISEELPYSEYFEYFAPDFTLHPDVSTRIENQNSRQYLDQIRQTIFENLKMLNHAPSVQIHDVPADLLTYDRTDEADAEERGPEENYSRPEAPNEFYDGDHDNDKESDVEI
Sequence of Histone deacetylase 1 (Homo sapiens) (Q13547 whole entry): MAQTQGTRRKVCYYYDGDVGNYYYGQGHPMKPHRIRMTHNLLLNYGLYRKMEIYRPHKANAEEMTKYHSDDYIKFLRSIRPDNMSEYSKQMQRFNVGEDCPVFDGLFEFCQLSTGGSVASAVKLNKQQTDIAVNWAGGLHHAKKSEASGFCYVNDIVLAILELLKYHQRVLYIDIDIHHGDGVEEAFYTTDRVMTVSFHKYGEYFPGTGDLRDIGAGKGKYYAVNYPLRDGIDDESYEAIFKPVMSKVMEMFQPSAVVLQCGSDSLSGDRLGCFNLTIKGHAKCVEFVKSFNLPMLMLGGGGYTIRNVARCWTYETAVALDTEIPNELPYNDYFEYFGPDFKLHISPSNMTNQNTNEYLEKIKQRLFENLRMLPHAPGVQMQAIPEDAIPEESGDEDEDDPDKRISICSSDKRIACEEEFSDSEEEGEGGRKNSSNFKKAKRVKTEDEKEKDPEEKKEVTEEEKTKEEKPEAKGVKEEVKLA

Activity [1] | Activity [4] | Activity [5] | Activity [7] | Activity [8] | Activity [9] | Activity [10] | Activity [11] | Activity [12] | Activity [13] | Activity [14] | Activity [15] | Activity [16] | SMILES | viability at 10 µM (Jurkat) | viability at 32 µM (U-937 [2]) | viability at 64 µM (U-937 [3]) | viability at 4 µM (U-937 [6])
28% | – | – | – | – | – | – | – | – | – | – | – | – | O=C(CC[C@H](CCCC(=O)Nc1ccccc1)Cc1ccccc1)NO | – | – | – | –
– | 19% | 74% | – | – | – | – | – | – | – | – | – | – | O=C(CCC(CCCC(=O)Nc1ccccc1)Cc1ccccc1)NO (racemic) | 97% | 49% | 26% | 74%
25% | – | – | 68% | 52% | 12% | 71% | 32% | 58% | 92% | 82% | 19% | – | CCC(CCCC(=O)Nc1ccccc1)CCC(=O)NO (centres undefined) | – | – | – | –
– | 21% | 73% | – | – | – | – | – | – | – | – | – | 100% | CCCCCCC(CCCC(=O)Nc1ccccc1)CCC(=O)NO (centres undefined) | 39% | 28% | 24% | 108%
